Assay results as given in PubChem BioAssay.
Calls of active or inactive are those of the source.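 The calls were made as follows, unless noted: active = viability at or below 10% of carrier control in both of two separate runs; inconclusive = viability at or below 10% in only one of the two runs; inactive = the rest.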

Legend:
[1] = reducers of endogenous Her2 protein level, primary screen, SKBR3 breast tumor cells, AlphaScreen, ATP viability (AID 461;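 active = Her2 level under about 52% in both replicate screens, with viability over 70% of control, limit read from the data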;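 as to Her2 level: lower value means less Her2 protein in the cells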;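 as to viability: percent of carrier control wells set as 100% viability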); details: 18-24 h, measured here: SKBR3 viability, ATP luminescence, at 10 µM
[2] = biological target: Receptor tyrosine-protein kinase erbB-2 (Homo sapiens) (UniProt P04626); test: as above; details: 18-24 h, at 10 µM, stronger effect = lower value
Chain of Receptor tyrosine-protein kinase erbB-2 (Homo sapiens) (P04626 whole entry, looked up): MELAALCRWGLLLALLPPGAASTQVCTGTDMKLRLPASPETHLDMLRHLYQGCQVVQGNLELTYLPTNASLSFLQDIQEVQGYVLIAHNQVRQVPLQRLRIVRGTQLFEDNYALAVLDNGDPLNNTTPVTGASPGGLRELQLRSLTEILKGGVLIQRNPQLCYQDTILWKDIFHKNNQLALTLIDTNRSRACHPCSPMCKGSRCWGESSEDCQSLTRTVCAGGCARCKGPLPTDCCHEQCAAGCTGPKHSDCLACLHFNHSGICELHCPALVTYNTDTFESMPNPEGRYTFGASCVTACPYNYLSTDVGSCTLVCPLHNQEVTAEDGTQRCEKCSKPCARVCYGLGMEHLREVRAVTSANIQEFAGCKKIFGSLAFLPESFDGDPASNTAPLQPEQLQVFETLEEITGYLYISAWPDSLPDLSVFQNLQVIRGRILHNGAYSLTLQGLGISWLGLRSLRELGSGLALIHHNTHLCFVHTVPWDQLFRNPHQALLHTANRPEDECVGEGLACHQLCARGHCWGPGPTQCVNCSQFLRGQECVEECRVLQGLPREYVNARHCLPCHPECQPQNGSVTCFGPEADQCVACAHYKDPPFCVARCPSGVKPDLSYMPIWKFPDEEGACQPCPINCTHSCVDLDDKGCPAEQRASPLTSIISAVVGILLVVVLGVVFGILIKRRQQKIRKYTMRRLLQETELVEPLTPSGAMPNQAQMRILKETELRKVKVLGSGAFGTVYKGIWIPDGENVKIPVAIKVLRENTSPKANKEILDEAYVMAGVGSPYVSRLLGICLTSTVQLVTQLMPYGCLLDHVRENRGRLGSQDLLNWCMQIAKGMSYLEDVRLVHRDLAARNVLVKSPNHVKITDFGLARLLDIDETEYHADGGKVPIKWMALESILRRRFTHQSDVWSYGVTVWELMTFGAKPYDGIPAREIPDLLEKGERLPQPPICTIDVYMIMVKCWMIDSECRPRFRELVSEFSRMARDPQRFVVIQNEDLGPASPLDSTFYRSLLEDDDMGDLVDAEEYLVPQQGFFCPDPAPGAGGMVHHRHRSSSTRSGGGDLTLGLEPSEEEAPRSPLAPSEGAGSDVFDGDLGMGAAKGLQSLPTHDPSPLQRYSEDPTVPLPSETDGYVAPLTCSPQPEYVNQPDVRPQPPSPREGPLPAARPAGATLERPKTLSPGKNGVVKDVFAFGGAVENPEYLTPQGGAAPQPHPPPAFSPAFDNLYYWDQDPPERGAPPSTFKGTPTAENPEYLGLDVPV

[3] = SK-BR-3 cell growth inhibitors, pilot screen, 24 h, human (AID 572); details: SK-BR-3 viability, CellTiter-Glo luminescence, at 10 µM, stronger effect = lower value;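 also: compound exposure lasted between 18 and 24 h rather than exactly 24 h; 100% = carrier-treated control wells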
[4] = HUVEC growth inhibition – cell-based, human, primary screen (AID 575;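 active = viability at or below 30% in both replicate assays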;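 also: 100% = median of untreated cell wells with 0.1% DMSO on each plate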); details: HUVEC proliferation, CellTiter-Glo luminescence, 72 h; at 10 µM; stronger effect = lower value
Outline: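 Assay system: primary human umbilical vein endothelial cells / Buffer or medium: endothelial basal medium with 2% FBS plus growth supplements / Compound dosing: one dose, 10 µM final, 0.1% DMSO / Timing: 72 h treatment at 37 °C / Signal: CTG luminescence / Benchmarks: 32 DMSO-only cell-control wells (high), 32 MePR drug-control wells (low) per plate / Plate: collagen-coated 384-well format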

[5] = growth inhibitors of H69AR lung tumor, primary screen, human, duplicate replicates (AID 580;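 active = viability at or under a set limit in both replicates, limit being median viability minus 3 SD, cut at about 48% in these data, passing the limit was not always enough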;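 also: 100% = mean luminescence of untreated wells and 0% = no signal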); details: H69AR lung tumor cells viability, ATP luminescence, 72 h; at 10 µM; stronger effect = lower value
[6] = reversal of MRP1-mediated doxorubicin resistance, pilot screen, H69AR cells, doxorubicin co-treatment (AID 601;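 active = viability loss from added drug above about 55%, and viability with drug at most 40%, in both replicates, limit read from the data, passing the limit was not always enough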); details: CellTiter-Glo, 72 h, at 10 µM; for differential viability (reversal): stronger effect = higher value
[7] = 384-well plate pilot, post-Golgi transport modulator project, inhibition of yeast transport mutant growth (AID 636; in the data active = inhibition above about 31%); details: absorbance 615 nm, about 18 h, stronger effect = higher value
[8] = growth suppression of yeast trafficking mutant, preliminary HTS, modulators of trafficking downstream of Golgi apparatus project, 1536-format plate, OD 615 nm (AID 637; in the data active = inhibition above about 30%); details: yeast transport mutant growth, absorbance 615 nm, 18 h; stronger effect = higher value
[9] = H69AR cells + 2 uM doxorubicin, measured here: viability with 2 uM doxorubicin, stronger effect = lower value
[10] = H69AR cells, compound alone cytotoxicity

Row | SMILES | viability [1] | Her2 level [2] | viability [3] | viability [4] | viability [5] | differential viability (reversal) ([6]; H69AR cells + 2 uM doxorubicin) | viability [6, 9] | viability [6, 10] | inhibition [7] | inhibition [8]
1 | O=C(Cn1cnc2c(nnn2Cc2ccccc2)c1=O)c1ccc(Cl)cc1 | 93.5% | 110% (inactive) | 93.5% (inactive) | 84.5% (inactive) | 97.1% (inactive) | 8.5% (inactive) | 88.6% | 97.1% | -3.46% (inactive) | -0.17% (inactive)
2 | COCCNC(=O)C1CCCN(c2ncccn2)C1 (stereo not given) | 93% | 79% (inactive) | 93% (inactive) | 98.8% (inactive) | 89.8% (inactive) | -8.68% (inactive) | 98.5% | 89.8% | -7.81% (inactive) | 1.27% (inactive)
3 | O=C(O)COc1ccc(Oc2ccccc2)cc1 | 102% | 106% (inactive) | 102% (inactive) | 96.1% (inactive) | 109% (inactive) | 13.3% (inactive) | 96% | 109% | 0.26% (inactive) | -3.55% (inactive)
4 | CCOC(=O)c1c(N)sc(C(=O)N2CCOCC2)c1C | 127% | 115% (inactive) | 127% (inactive) | 103% (inactive) | 98.9% (inactive) | 1.31% (inactive) | 97.6% | 98.9% | -7.07% (inactive) | -1.75% (inactive)
5 | Cc1nn(C)c(C)c1S(=O)(=O)N1CCCC(C(=O)N2CCN(c3ccc(Cl)cc3)CC2)C1 (stereo not given) | 102% | 70% (inactive) | 102% (inactive) | 87.7% (inactive) | 88.3% (inactive) | 19.3% (inactive) | 69% | 88.3% | -2.43% (inactive) | 3.49% (inactive)
6 | Nc1nnc(-c2ccccc2)c(-c2ccccc2)n1 | 96.5% | 90% (inactive) | 96.5% (inactive) | 86.4% (inactive) | 99.2% (inactive) | 5.16% (inactive) | 94% | 99.2% | -4.53% (inactive) | 7.42% (inactive)
7 | CN(C#N)c1nc(N2CCOCC2)nc(N2CCOCC2)n1 | 111% | 120% (inactive) | 111% (inactive) | 81.7% (inactive) | 92.8% (inactive) | 3.22% (inactive) | 89.5% | 92.8% | -1.22% (inactive) | 6.35% (inactive)
8 | COC(=O)c1ccc(CNC(=O)CSc2nc3sc(C)c(C)c3c(=O)n2C)o1 | 93.5% | 102% (inactive) | 93.5% (inactive) | 97.5% (inactive) | 98.5% (inactive) | 15.5% (inactive) | 82.9% | 98.5% | 0.65% (inactive) | -4.33% (inactive)
9 | Cc1csc2ncc(C(=O)N3CCc4ccccc43)c(=O)n12 | 95.5% | 109% (inactive) | 95.5% (inactive) | 86% (inactive) | 89% (inactive) | -3.54% (inactive) | 92.5% | 89% | -7.2% (inactive) | 4% (inactive)
10 | N/C(=N/O)c1nc(N2CCCC2)nc(N(c2ccccc2)c2ccccc2)n1 | 108% | 93.5% (inactive) | 108% (inactive) | 75.9% (inactive) | 65.2% (inactive) | 5.79% (inactive) | 59.4% | 65.2% | -6.62% (inactive) | 3.17% (inactive)
11 | Cc1ccc(CS(=O)(=O)CCC(=O)NCC2CCCO2)cc1 (stereo not given) | 96.5% | 106% (inactive) | 96.5% (inactive) | 116% (inactive) | 93.3% (inactive) | 2.6% (inactive) | 90.7% | 93.3% | -7.03% (inactive) | 7.5% (inactive)
12 | COc1ccc2nc3oc(C(=O)N4CCCCC4)cc3cc2c1 | 98% | 90.5% (inactive) | 98% (inactive) | 86.5% (inactive) | 86.7% (inactive) | 2.71% (inactive) | 83.9% | 86.7% | -5.26% (inactive) | -3.67% (inactive)
13 | COc1ccc(OCCCC(=O)Nc2ccc3c(c2)OCCO3)cc1 | 99.5% | 93.5% (inactive) | 99.5% (inactive) | 81.8% (inactive) | 82.7% (inactive) | -3.62% (inactive) | 86.3% | 82.7% | -6.76% (inactive) | -6.83% (inactive)
14 | CCc1cc2ccc(C)cc2nc1SCC(=O)N1CCN(C(=O)c2ccco2)CC1 | 112% | 82% (inactive) | 112% (inactive) | 70.1% (inactive) | 64.5% (inactive) | -5.54% (inactive) | 70% | 64.5% | -3.82% (inactive) | -0.18% (inactive)
15 | COc1ccc(CC(=O)Nc2c3c(nn2-c2cccc(Cl)c2)CS(=O)(=O)C3)cc1 | 84.5% | 89% (inactive) | 84.5% (inactive) | 104% (inactive) | 90.2% (inactive) | 1.1% (inactive) | 89.1% | 90.2% | -6.8% (inactive) | 3.06% (inactive)
16 | Cc1onc(-c2ccccc2Cl)c1C(=O)Nc1cccc(-c2cn3cccnc3n2)c1 | 104% | 84% (inactive) | 104% (inactive) | 71.4% (inactive) | 85.6% (inactive) | 1.15% (inactive) | 84.5% | 85.6% | -5.39% (inactive) | -1.82% (inactive)
17 | Cc1cc(C)cc(NC(=O)C2CCCN(S(=O)(=O)c3cnc[nH]3)C2)c1 (stereo not given) | 99% | 96% (inactive) | 99% (inactive) | 92.5% (inactive) | 88.6% (inactive) | -1.48% (inactive) | 90.1% | 88.6% | -4.27% (inactive) | 0.67% (inactive)
18 | Cc1ccc(S(=O)(=O)CCc2nnc(NC(=O)c3cnccn3)s2)cc1 | 97.5% | 87% (inactive) | 97.5% (inactive) | 116% (inactive) | 99.6% (inactive) | 1.94% (inactive) | 97.6% | 99.6% | -4.13% (inactive) | 3.93% (inactive)
19 | CCCCOc1ccc(-c2nnc(N)s2)cc1 | 85.5% | 98% (inactive) | 85.5% (inactive) | 93.3% (inactive) | 98.5% (inactive) | 12.6% (inactive) | 85.9% | 98.5% | 3.33% (inactive) | 1.15% (inactive)
20 | NC(=O)NC(=O)CSc1cccc(C(F)(F)F)c1 | 138% | 94.5% (inactive) | 138% (inactive) | 90.1% (inactive) | 88.2% (inactive) | 1.01% (inactive) | 87.2% | 88.2% | -8.63% (inactive) | 2.22% (inactive)
21 | NC(=O)COC(=O)c1ccc(S(=O)(=O)N2CCCCCC2)cc1 | 93% | 104% (inactive) | 93% (inactive) | 92.8% (inactive) | 88% (inactive) | -2.85% (inactive) | 90.9% | 88% | -2.82% (inactive) | -7.67% (inactive)
22 | O=C(COC(=O)c1cncc(Br)c1)NCCC1=CCCCC1 | 93.5% | 93% (inactive) | 93.5% (inactive) | 101% (inactive) | 97.5% (inactive) | 9.04% (inactive) | 88.4% | 97.5% | -1.28% (inactive) | -1.33% (inactive)
23 | O=C1CCCC2=C1C(c1ccc(Br)cc1)c1c([nH]c(=S)[nH]c1=O)N2 (stereo not given) | 84% | 112% (inactive) | 84% (inactive) | 99.3% (inactive) | 91.7% (inactive) | 6.69% (inactive) | 85.1% | 91.7% | -4.47% (inactive) | 8.67% (inactive)
24 | CCN(CC)S(=O)(=O)c1ccc(Br)c(OC)c1 | 106% | 84% (inactive) | 106% (inactive) | 90.4% (inactive) | 96.3% (inactive) | 5.01% (inactive) | 91.3% | 96.3% | -6.89% (inactive) | -2.13% (inactive)
25 | CCN(CC)S(=O)(=O)c1ccc(NC2CCCc3ccccc32)nc1 (stereo not given) | 71.5% | 77% (inactive) | 71.5% (inactive) | 88.6% (inactive) | 86% (inactive) | 0.97% (inactive) | 85.1% | 86% | -4.46% (inactive) | -3.17% (inactive)
26 | CC1(C)CC(=O)c2cnc(NCc3ccco3)nc2C1 | 99% | 107% (inactive) | 99% (inactive) | 114% (inactive) | 96.2% (inactive) | 11% (inactive) | 85.2% | 96.2% | -10.4% (inactive) | -8.83% (inactive)
27 | OCCNCCCCOc1ccccc1F | 84.5% | 128% (inactive) | 84.5% (inactive) | 111% (inactive) | 102% (inactive) | 8.07% (inactive) | 94.3% | 102% | 2.69% (inactive) | -8.17% (inactive)
28 | CCCNS(=O)(=O)c1ccc(OCC(=O)NCc2ccco2)cc1 | 93.5% | 120% (inactive) | 93.5% (inactive) | 91.3% (inactive) | 83.7% (inactive) | -3.46% (inactive) | 87.2% | 83.7% | 1.6% (inactive) | -3.65% (inactive)
